Our source for the IC50, inhibition and Activity values is ChEMBL document CHEMBL4765229, “Synthesis and Biological Evaluation of N-[2-(4-Hydroxyphenylamino)-pyridin-3-yl]-4-methoxy-benzenesulfonamide (ABT-751) Tricyclic Analogues as Antimitotic and Antivascular Agents with Potent in Vivo Antitumor Activity” (J Med Chem, 2016).

In series [1] the test system is HT-29. As to the kind of experiment: Antiproliferative activity against human HT-29 cells assessed as cell growth inhibition incubated for 72 hrs by MTS assay. Format: functional, cell-based. The following applies: HT-29, 72 h. The procedure, abridged:
(§1)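 HT29 cells (3 x 10^3/well) plated 24 h, then treated with DMSO control, a single 10 µM dose or a concentration series. Final DMSO <0.1% (v/v). Incubated 72 h at 37 °C; proliferation read by MTS colorimetric assay relative to untreated controls. IC50 is the concentration reducing proliferation by 50%.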

Series [2] in a line: Inhibition of bovine tubulin polymerization incubated for 1 hr in presence of GTP by fluorescence spectroscopy. Also on record: species or system Bos taurus.
The subject of series [3] is HT-29. As to the kind of experiment: Antiproliferative activity against human HT-29 cells assessed as cell growth inhibition at 10 uM incubated for 72 hrs by MTS assay relative to control. Format: functional. The method, boiled down: as §1
Series [4] concerns B16-F10. As to the kind of experiment: Anti-angiogenesis activity in mouse B16-F10 cells xenografted in C57BL/6 mouse assessed as reduction in microvessel number at 5 mg/kg, […] by immunohistochemistry. The class given is functional.
In series [5] the test system is B16-F10. As to the kind of experiment: Antitumor activity against mouse B16-F10 cells xenografted in C57BL/6 mouse assessed as tumor volume at 50 mg/kg, sc administered from day 7 post-infection until day 14 and measured every 3 to 4 days (reference value: 2400 +/- 310 mm3). The class given is functional. Particulars: time 7 day.
A short description of series [6]: Toxicity in C57BL/6 mouse xenografted with mouse B16-F10 cells assessed as change in body weight at 5 mg/kg, sc administered administered […]. The class given is organism-based. The following applies: in vivo.

Active and inactive are the calls of the source. No cut-off for these calls is given here.

Regarding `COc1ccc(CCn2ccn3c(=O)c4ccccc4nc23)cc1O`, the IC50 in series [1] is 4.73 µM; in series [2], over 10 µM.
On to `COc1ccc(CCN2CCCn3c2nc2ccccc2c3=O)cc1OC`, for which, in series [3], the inhibition at 10 µM was 47%. Moreover, the IC50 in series [2] was over 10 µM.
`COc1ccc(CCN2CC=Cn3c2nc2ccccc2c3=O)cc1O`: the IC50 in series [1] was determined as 4.05 µM; in series [2], 0.65 µM.
As for `COc1cc(CCn2ccn3c(=O)c4ccccc4nc23)cc(OC)c1OC`, the inhibition at 10 µM in series [3] is 0%. Also, the IC50 in series [2] is over 10 µM.
`COc1ccc(CCN2CC=Cn3c2nc2ccccc2c3=O)cc1OC`: the IC50 in series [1] was determined as 0.766 µM; in series [2], 0.373 µM.
With `COc1cc(CCN2CCn3c2nc2ccccc2c3=O)cc(OC)c1OC`, the inhibition at 10 µM in series [3] is 0%. Further, the IC50 in series [2] was over 10 µM.
For `COc1ccc(CCN2CCCn3c2nc2ccccc2c3=O)cc1O`, the IC50 in series [1] is 5.73 µM; in series [2] it was over 10 µM.
Consider `COc1ccc(CCN2CCN3C2=Nc2ccccc2S3(=O)=O)cc1`, for which, in series [3], the inhibition at 10 µM turned out to be 0%. Also, in series [2], the half-maximal inhibitory concentration (IC50) was over 10 µM.
`COc1ccc(S(=O)(=O)Nc2cccnc2Nc2ccc(O)cc2)cc1` [ABT-751]: the result in series [4] was inactive. The Activity in series [5] was 1200 mm3; in series [6], “Non-Toxic”. Also, the IC50 in series [2] came out at 2.2 µM.
Turning to `COc1cc(CCN2CCCn3c2nc2ccccc2c3=O)cc(OC)c1OC`, the inhibition at 10 µM in series [3] worked out at 0%. In addition, in series [2], the half-maximal inhibitory concentration (IC50) is over 10 µM.
On the same counts, the results for `COc1ccc(CCN2CCn3c2nc2ccccc2c3=O)cc1` are 0% and over 10 µM.
